Measured values published in ChEMBL document CHEMBL2396538, “Synthesis and biological evaluation of a novel series of aryl S,N-ketene acetals as antileishmanial agents” (Bioorg Med Chem Lett, 2013).
pIC50: −log10 of the molar value. Active and inactive are the calls of the source. The calls are words filed in the database; no cut-off is given here.

What was measured:
Leishmania donovani [1] = assay: Antileishmanial activity against amastigote stage of Leishmania donovani infected in golden hamster assessed as inhibition of parasite multiplication at 50 mg/kg, ip administered 5 days measured on day 7 by Giemsa staining assay relative to control; type: functional; conditions: for inhibition in vivo at 50 mg/kg: route intraperitoneal
How it was run: (§1)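 Golden hamster L. donovani model; 50 mg/kg given ip for 5 days. Biopsies were taken on day 7 after the last dose, and amastigotes were counted by Giemsa staining. Percent inhibition was derived by comparing infection intensity in treated versus untreated animals and against the initial count in treated animals.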

[2] = (§2) Selectivity index, ratio of CC50 for african green monkey vero cells to IC50 for amastigote stage of Leishmania donovani infected in mouse J774A.1 cells; type: functional
How it was run: (§3)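 Selectivity index calculated as CC₅₀ (Vero cells, 72 h MTT) divided by IC₅₀ against intracellular amastigotes in luciferase-reporter J-774A.1 macrophage assay.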

Leishmania donovani [3] = assay: Antileishmanial activity against promastigote stage of Leishmania donovani assessed as parasite growth inhibition at 25 uM after 72 hrs by luciferase reporter gene assay relative to untreated control; type: functional; conditions: for inhibition of growth at 25 µM: read-out: GI
How it was run: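 Luciferase-transfected L. donovani promastigotes (5 × 10^5/100 µL) exposed to compounds for 72 h. Suspension mixed 1:1 with Steady-Glo reagent; luminescence read as relative luminescence units. Inhibition calculated from luciferase activity of treated versus untreated parasites.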

Leishmania donovani [4] = assay: Antileishmanial activity against amastigote stage of Leishmania donovani infected in mouse J774A.1 cells assessed as parasite growth inhibition after 72 hrs by luciferase reporter gene assay; type: functional, organism-based; conditions: J774.A1, 72 h
How it was run: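 Mouse macrophage J-774A.1 cells (4 × 10^3/100 µL) were seeded, then infected with luciferase-transfected L. donovani promastigotes (4 × 10^4/100 µL), which transformed into intracellular amastigotes. Compounds at 0.62–40 µM for 72 h in CO₂ incubator. Medium replaced with PBS plus Steady-Glo; luminescence read. Growth inhibition versus untreated controls; IC₅₀ derived.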

[5] = Cytotoxicity against african green monkey vero cells assessed as cell viability after 72 hrs by MTT assay; type: cell-based; conditions: chlorocebus sabaeus
How it was run: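 Exponentially growing Vero monkey kidney […] incubated with compounds for 72 h; viable cells detected with MTT (Mosmann method); CC₅₀ estimated.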

Leishmania donovani [6] = assay: Antileishmanial activity against Leishmania donovani infected in hamster assessed as inhibition of parasite multiplication relative to control; type: functional; how it was run: as §1
Leishmania donovani [7] = assay: Antileishmanial activity against amastigote stage of Leishmania donovani infected in golden hamster assessed as inhibition of parasite multiplication at 50 mg/kg, po administered 5 days measured on day 7 by Giemsa staining assay relative to control; type: functional
How it was run: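 L. donovani-infected hamsters received 50 mg/kg orally for 5 days. Post-treatment biopsy was on day 7 after the last dose, with Giemsa-stained amastigote counts. Percent inhibition came from comparing treated animals with untreated animals and with the treated animals' initial counts.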

Syrian golden hamster = assay: Toxicity in golden hamster at 50 mg/kg, ip and po administered 5 days measured on day 7; type: organism-based, Mesocricetus auratus; set-up: dose 50 mg/kg, route oral; conditions: in vivo, 120 h
[8] = Metabolic stability in hamster liver microsomes at 25 uM by HPLC analysis in absence of NADPH and presence of CYP suicidal inhibitor 1-ABZT; conditions: cricetinae
Vero = assay: as §2; type: functional; how it was run: as §3

COc1cc(/C=C/C(=O)/C=C(\Nc2ccc(Cl)cc2)SC)cc(OC)c1OC
inhibition in vivo at 50 mg/kg (Leishmania donovani [1]): 21% | Ratio CC50/IC50 [2]: 36 | inhibition of growth at 25 µM (Leishmania donovani [3]): 98.7% | pIC50 (Leishmania donovani [4]): 5.80 | CC50 at 72 h [5]: 57.9 µM

COc1cc(/C=C/C(=O)C=C(SC)SC)cc(OC)c1OC
inhibition (INH) (Leishmania donovani [6]): 66%

COc1cc(/C=C/C(=O)/C=C(\Nc2ccc(F)cc2)SC)cc(OC)c1OC
inhibition in vivo at 50 mg/kg (Leishmania donovani [1]): 72% | Ratio CC50/IC50 [2]: 36 | inhibition of growth at 25 µM (Leishmania donovani [3]): 97.9% | pIC50 (Leishmania donovani [4]): 5.92 | CC50 at 72 h [5]: 43.4 µM

COc1ccc(N/C(=C\C(=O)/C=C/c2cc(OC)c(OC)c(OC)c2)SC)cc1
inhibition in vivo at 50 mg/kg (Leishmania donovani [1]): 32% | Ratio CC50/IC50 [2]: 69 | inhibition of growth at 25 µM (Leishmania donovani [3]): 99.1% | pIC50 (Leishmania donovani [4]): 5.59 | CC50 at 72 h [5]: 184 µM

NC[C@@H]1O[C@H](O[C@H]2[C@@H](O)[C@H](O[C@@H]3[C@@H](O)[C@H](N)C[C@H](N)[C@H]3O[C@H]3O[C@H](CO)[C@@H](O)[C@H](O)[C@H]3N)O[C@@H]2CO)[C@H](N)[C@@H](O)[C@@H]1O [PAROMOMYCIN]
inhibition in vivo at 50 mg/kg (Leishmania donovani [1]): 46% | Ratio CC50/IC50 [2]: 2 | growth inhibition (GI) (Leishmania donovani [3]): inactive | pIC50 (Leishmania donovani [4]): 4.39 | CC50 at 72 h [5]: 86.6 µM

COc1cc(/C=C/C(=O)/C=C(\NC2CCCCC2)SC)cc(OC)c1OC
Ratio CC50/IC50 [2]: 7 | inhibition of growth at 25 µM (Leishmania donovani [3]): 98.9% | pIC50 (Leishmania donovani [4]): 5.46 | CC50 at 72 h [5]: 22.7 µM

COc1cc(/C=C/C(=O)/C=C(\NCc2ccccc2)SC)cc(OC)c1OC
inhibition (Leishmania donovani [1]): inactive | Ratio CC50/IC50 [2]: 36 | inhibition of growth at 25 µM (Leishmania donovani [3]): 98.6% | pIC50 (Leishmania donovani [4]): 5.70 | CC50 at 72 h [5]: 71.5 µM

COc1cc(/C=C/C(=O)/C=C(\Nc2ccccc2)SC)cc(OC)c1OC
inhibition in vivo at 50 mg/kg (Leishmania donovani [7]): 64% | Activity (Syrian golden hamster): Non-toxic | inhibition in vivo at 50 mg/kg (Leishmania donovani [1]): 83% | Ratio CC50/IC50 [2]: 31 | inhibition of growth at 25 µM (Leishmania donovani [3]): 96.2% | Stability [8]: Stable | pIC50 (Leishmania donovani [4]): 5.68 | CC50 at 72 h [5]: 64.6 µM

Sodium stibogluconate
inhibition (Leishmania donovani [1]): 89% | Ratio CC50/IC50 (Vero): 7 | growth inhibition (GI) (Leishmania donovani [3]): inactive
